Experimental data as given in publication PMC7076145 (Journal of Advanced Research, 2020).
Values after ≈ are worked out from the molar mass of the structure shown.

What was measured:
[1] = tested on: cytokine (TNF-α) production in human leukemia cell line (THP-1); assay: Cytokine; assay type: cell-based; settings: THP-1 cells, LPS 50 ng/mL, 240 min; for inhibition of cytokine (TNF-α) production: test concentration not given
Outline: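 THP-1 cells grown in RPMI-1640 with 50 µM mercaptoethanol, 1 mM sodium pyruvate, 10% FBS, 5.5 mM glucose, 2 mM L-glutamine and 10 mM HEPES, then plated at 70% confluency. Cells differentiated to macrophage-like cells with PMA 20 ng/mL for 24 h (37 °C, 5% CO2). E. coli LPS B added with test compound for 240 min. Supernatant TNF-α measured by human DuoSet ELISA.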

[2] = tested on: T-cell proliferation; assay: T-cells proliferation assay; assay type: cell-based, human; settings: for IC50: Homo sapiens, T-cell, 48 h, read-out: IC50 against T-cell proliferation
Outline: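 PBMCs came from heparinized healthy human blood. Blood was diluted 1:1 with RPMI-1640, layered on LSM and spun at 400 g for 20 min at 25 °C. The buffy layer was washed at 4 °C and resuspended in RPMI with 5% FBS. Cells were activated with PHA-L, given test compound at several concentrations in triplicate, and incubated 2 days at 37 °C, 5% CO2. Alamar Blue (one-tenth volume) was added for 4 h; absorbance read at 570 and 600 nm.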

[3] = human T-lymphocytes, phytohemagglutinin-L 7.5 μg/mL, 2 days

| Compound | inhibition of cytokine (TNF-α) production [1] | activity against T-cell proliferation (in words) [2, 3] | further results |
| --- | --- | --- | --- |
| CC(=O)OC1CC[C@H]2[C@@H]3[C@@H](O)C[C@H]4CC(=O)C=C(C)[C@]4(C)[C@H]3CC[C@]12C (stereo partly drawn) [Compound 4, 7β-Hydroxy-1-methyl-3-oxo-5α-androst-1-en-17-yl acetate] | 33.5 ± 6.6% | inactive |  |
| CC(=O)OC1C[C@@H](O)[C@H]2[C@@H]3CC[C@H]4CC(=O)C=C(C)[C@]4(C)[C@H]3CC[C@]12C (stereo partly drawn) [Compound 6, 15β-Hydroxy-1-methyl-3-oxo-5α-androst-1-en-17-yl acetate] | 37.8 ± 1.1% | inactive |  |
| CC(=O)O[C@H]1CC[C@H]2[C@@H]3CC[C@H]4CC(=O)C=C(C)[C@]4(C)[C@H]3CC[C@]12C [Compound 1, Metenolone acetate, reference compound] | 62.5 ± 4.4% | inactive |  |
| CC1=CC(=O)C[C@@H]2C[C@H](O)[C@H]3[C@@H]4[C@H](O)C[C@H](O)[C@@]4(C)CC[C@@H]3[C@@]12C [Compound 14, 7β,15β,17β-trihydroxy-1-methyl-3-oxo-5α-androst-1-en] | 52.9 ± 2.4% |  |  |
| CC1=CC(=O)C[C@H]2CC[C@H]3[C@@H]4CC[C@H](O)[C@@]4(C)CC[C@@H]3[C@@]12C [Compound 9, 17β-Hydroxy-1-methyl-3-oxo-5β-androst-1-en] |  |  | activity against cytokine (TNF-α) production (in words) [1]: inactive |
| CC1=CC(=O)C=C2CC[C@@H]3[C@H](C[C@@H](O)[C@]4(C)[C@@H](O)CC[C@@H]34)[C@@]12C [Compound 11, 12β,17β-Dihydroxy-1-methyl-3-oxoandrosta-1,4-dien] | 60.1 ± 3.3% |  |  |
| 17β-Hydroxy-1-methyl-3-oxo-5α-androst-1-en [Compound 8] | 69.7 ± 1.4% |  | IC50 against T-cell proliferation [2, 3]: 21.1 ± 0.04 µg/mL |
| CC1=CC(=O)C=C2CC[C@@H]3[C@H](CC[C@]4(C)[C@@H](O)CC[C@@H]34)[C@@]12C [Compound 7, 17β-Hydroxy-1-methyl-3-oxoandrosta-1,4-dien] | 46.6 ± 5.2% | inactive |  |
| CC1=CC(=O)C[C@H]2CC[C@@H]3[C@H](CC[C@]4(C)C(=O)CC[C@@H]34)[C@@]12C [Compound 10, 1-Methyl-5β-androst-1-en-3,17-dione] | 73.2 ± 0.3% |  |  |
| CC(=O)OC1CC[C@H]2[C@@H]3C[C@H](O)[C@H]4CC(=O)C=C(C)[C@]4(C)[C@H]3CC[C@]12C (stereo partly drawn) [Compound 2, 6α-Hydroxy-1-methyl-3-oxo-5α-androst-1-en-17-yl acetate] | 73.4 ± 0.6% |  | IC50 [2]: 68.9 ± 0.02 µg/mL |
| C[C@H]1CC(=O)C[C@@H]2CC[C@H]3[C@@H]4CC[C@H](O)[C@@]4(C)CC[C@@H]3[C@]21C [Compound 13, 17β-Hydroxy-1α-methyl-5α-androstan-3-one] |  |  | activity against cytokine (TNF-α) production (in words) [1]: inactive |
| C[C@]12C=CC(=O)C=C1CC[C@@H]1[C@@H]2[C@@H](O)C[C@@]2(C)[C@H]1CC[C@]2(O)C(=O)CO [prednisolone, reference compound] |  |  | IC50 [2]: 3.51 ± 0.03 µg/mL (≈ 9.74 µM) |
